Source: PubChem BioAssay
In the library only some 1.8% were active in any assay of this set; here they are far more common.
TbMetRS inhib: T. brucei MetRS inhibitors, primary screen, biochemical, luminescence; inhibition, % at 11.9 µM; purified T. brucei MetRS, ATP depletion, Kinase-Glo luminescence; methionyl-tRNA synthetase (Trypanosoma brucei brucei); 360,000 compounds, 0.4% hits; AID 624268, 2012;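 active = inhibition above a per-plate cutoff of the control wells' mean inhibition plus 3 SD, cut at about 5.5% in these data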;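 also: 0% = DMSO wells median and 100% = median of wells with control inhibitor compound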
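Material: T. brucei methionyl-tRNA synthetase, purified; reagent: substrates ATP, L-methionine and bulk Escherichia coli tRNA; dosing: 11.9 µM single point; timing: 15 min plus 2 h at 25 °C; detection: luminescence of leftover ATP; evaluation: % inhibition; control set: DMSO-only wells as low control; replicates: singlicate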
MT1-MMP act inh: blockers of MT1-MMP proenzyme processing, primary screen, HT1080 RFP-PRO-GFP cells, GFP/RFP fluorescence. Matrix metalloproteinase-14 (Homo sapiens), P50281. GFP/RFP ratio fluorescence, overnight; percent of plate control window, DMSO zero. GFP/RFP ratio change, % at 20 µM. 360,000 compounds, 0.061% hits. AID 651647, 2012;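 active = GFP/RFP ratio change of at least 30% with cell ATP level not reduced by more than half and red fluorescence within 50% of control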
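Assay system: HT1080 cells carrying an RFP-PRO-GFP reporter | Dosing: Single dose of 20 µM compound, 1% DMSO final | Incubation: Cells overnight before dosing, compound overnight, 37 °C, 5% CO2 | Evaluation: GFP/RFP fluorescence ratio | Control set: DMSO and RFP-L50D-GFP cell wells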
hiPSC survival: enhancers of single-cell hiPSC survival, primary screen, ATPlite luminescence; 100% = ROCK inhibitor wells, 0% = DMSO; survival enhancement, % at 20 µM; 360,000 compounds, 0.044% hits; in the data active = survival enhancement above about 18%;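 also: cells exposed to compounds for 16 hours before the ATP read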
E coli Lon inh: inhibitors of E. coli Lon protease, primary screen, biochemical, fluorescence polarization; AID 602123, 2011; 360,000 compounds, 0.42% hits; inhibition, % at 7.94 µM; purified E. coli Lon protease; P0A9M0; in the data active = inhibition above about 13%, passing the limit was not always enough;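 also: 0% = enzyme with probe and DMSO and 100% = no enzyme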
Target sequence (P0A9M0 whole entry, looked up): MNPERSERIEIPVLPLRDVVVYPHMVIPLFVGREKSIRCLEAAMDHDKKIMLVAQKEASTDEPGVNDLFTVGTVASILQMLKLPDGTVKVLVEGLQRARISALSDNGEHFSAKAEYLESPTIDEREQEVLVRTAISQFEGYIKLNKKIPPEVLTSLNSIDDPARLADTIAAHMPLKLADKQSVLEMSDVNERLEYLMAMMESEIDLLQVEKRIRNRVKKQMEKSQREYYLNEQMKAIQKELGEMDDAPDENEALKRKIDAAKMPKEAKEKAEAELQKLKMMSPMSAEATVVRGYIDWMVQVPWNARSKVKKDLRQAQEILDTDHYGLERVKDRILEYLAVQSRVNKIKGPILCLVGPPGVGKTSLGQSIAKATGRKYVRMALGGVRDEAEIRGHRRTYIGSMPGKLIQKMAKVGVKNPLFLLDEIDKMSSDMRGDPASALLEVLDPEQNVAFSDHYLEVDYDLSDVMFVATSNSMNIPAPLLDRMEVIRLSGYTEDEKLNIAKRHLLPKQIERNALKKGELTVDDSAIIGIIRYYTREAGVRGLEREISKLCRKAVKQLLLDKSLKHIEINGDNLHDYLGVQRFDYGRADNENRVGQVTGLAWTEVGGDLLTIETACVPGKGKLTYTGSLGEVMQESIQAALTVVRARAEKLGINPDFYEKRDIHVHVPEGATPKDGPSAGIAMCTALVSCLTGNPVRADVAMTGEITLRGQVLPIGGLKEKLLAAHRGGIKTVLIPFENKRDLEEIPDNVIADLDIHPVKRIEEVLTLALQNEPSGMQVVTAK
PREPL inhibitor: PREPL enzyme inhibitors, primary screen, biochemical, fluorescence polarization; Prolyl endopeptidase-like (Homo sapiens), Q4J6C6; recombinant PREPL, fluorescence polarization activity-based probe; inhibition, % at 5.96 µM; 320,000 compounds, 0.68% hits; AID 2751, 2010; in the data active = inhibition above about 43%;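 also: 0% = enzyme with DMSO and 100% = wells lacking enzyme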
SKN-1 inh: suppressors of acrylamide-induced Pgst-4::GFP reporter in worms, primary screen, SKN-1 inhibitor project, whole organism, uHTS, GFP/RFP fluorescence ratio, strain VP596; C. elegans VP596 Pgst-4::GFP/RFP ratio, 24 h; inhibition, % at 21.8 µM; 360,000 compounds, 0.49% hits; AID 624304, 2012;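 active = interference check ratio from 0.5 to 1.5 plus GFP to RFP signal ratio inhibition reaching or exceeding a fixed threshold, cut at about 30% in these data, passing the limit was not always enough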
* hit, by the source's call; · = no result shown.

SMILES	TbMetRS inhib	MT1-MMP act inh	hiPSC survival	E coli Lon inh	PREPL inhibitor	SKN-1 inh
CCNc1ccc(C(=O)OCC)cc1NC(=O)c1cccc(S(=O)(=O)N2CCOCC2)c1	0	0	1	-8	11	8
C=CCN(CC=C)CC(O)CN(c1cc([N+](=O)[O-])ccc1OC)S(=O)(=O)c1ccccc1 (centres undefined)	0	4	0	0	6	38*
COC(=O)c1ccc(CSc2nc3ccccc3o2)cc1	-1	10	1	4	-17	40*
Cc1ccc(C(=O)NC(=S)Nc2ccccc2C(F)(F)F)c(C)c1	-1	0	-5	1	3	32*
COc1ccc(/C=C(\NC(=O)c2ccc(OC)cc2)C(=O)Nc2ccc(C(=O)O)cc2)cc1	1	6	2	-3	·	21
c1ccc(-c2ccc(-n3ccnc3)cc2)cc1	0	-2	-1	0	-55	82*
Cc1ccc(C)c(S(=O)(=O)N2CCN(C(=O)CCc3c[nH]c4ccccc34)CC2)c1	0	-4	0	-6	35	15
Oc1ccc(-c2onc(C(F)(F)F)c2-c2cscn2)c(O)c1	-1	-4	20*	-14	2	4
O=[N+]([O-])c1cccc(/C=C/c2ccccn2)c1	-2	0	0	9	8	36*
COc1cc(/C=C2\C(=O)N(c3ccc(NC(C)=O)cc3)N=C2c2ccccc2)ccc1O	0	6	2	-8	7	12
Nc1ccc(C(=O)Nc2cccc3ncccc23)cc1	-1	-5	2	2	3	-4
N/C(=N\OC(=O)c1ccoc1)c1ccc(Br)cc1	0	2	0	-15	-7	63*
OC[C@@H]1CN(Cc2ccc(F)cc2)C[C@H](n2cnc3c(N4CCN(c5ccccc5)CC4)ncnc32)O1	0	1	-2	-7	·	-7
CC(=O)OCCN(CCCn1c(-c2ccncc2)nc2ccccc21)c1nc(CN2CCCCC2)cs1	0	-7	-4	-2	28	1
Cc1cc(C)nc(N2C(=O)CC(C(C)c3ccccc3)C2=O)n1 (centres undefined)	0	0	1	-3	1	37*
CCS(=O)(=O)C1=NN2C(=N)/C(=C\c3ccc(OC(=O)c4ccco4)c(OC)c3)C(=O)N=C2S1	0	-60	0	-17	51*	4
CC(=O)N1CC=C2C(C#N)=C(N)C(C#N)(C#N)C(C)C2C1 (centres undefined)	-1	-19	0	5	1	-16
COc1ccc(CNCCC(c2ccc(OC)cc2)c2ccccc2OC)cc1 (centres undefined)	0	-4	0	1	-10	38*
COC(=O)c1ccc(-n2cncn2)c(F)c1	0	-2	0	-11	5	4
CCOC(=O)c1c(C)c(C)n2c1NC(=O)C2	-1	-1	-1	-24	·	46*
C[C@H](NC(=O)Cc1ccccc1)C(=O)N1CCC2(CC1)NCCc1[nH]cnc12	0	1	0	1	1	7
CCOc1ccccc1NC(=O)CSc1nnc(-c2ccncc2)o1	0	-2	1	-8	-9	-1
COc1ccc(NS(=O)(=O)c2cccc(C(=O)N3CCCC(C)C3)c2)cc1 (centres undefined)	0	-1	0	-12	-1	12
C(=Nc1cccc2c(N=Cc3ccco3)cccc12)c1ccco1	0	-4	0	7	55*	24
Clc1ccc(-c2nnc(-c3ccccc3Cl)o2)cc1	-1	1	-3	-7	6	62*
SMILES	TbMetRS inhib	MT1-MMP act inh	hiPSC survival	E coli Lon inh	PREPL inhibitor	SKN-1 inh
S=C(NCc1ccccc1)NCc1ccc(CNC(=S)NCc2ccccc2)cc1	1	8	0	3	-15	5
COc1ccc(-c2c(C)oc3c(CN4CCCCC4C)c(O)ccc3c2=O)cc1 (centres undefined)	0	1	-1	-2	-5	20
O=C(/C=C/[C@H]1O[C@@H](n2cnc3c(NC(=O)c4ccccc4)ncnc32)[C@H](O)[C@@H]1O)NCc1cccc2ccccc12	-1	-2	0	-14	·	-5
C#CCSc1nnc(-c2cccc3ccccc23)o1	-1	6	-1	2	4	82*
O=C(CSc1nc2ncc(Br)cc2[nH]1)Nc1ccc2c(c1)OCO2	67*	4	-2	8	6	18
Cc1cccc(C)c1NC(=O)C1(C)CCC(=O)N1CCCn1ccnc1 (centres undefined)	0	3	-1	-13	·	2
CCN(CC)c1ccc(N=Cc2ccccc2[N+](=O)[O-])cc1	-1	52*	-2	15	13	10
CCc1nc2ccc(Cc3ccc4nc(CC)[nH]c4c3)cc2[nH]1	0	2	0	-2	9	6
O=S(=O)(c1ccccc1F)N1CCN(CC(O)c2ccccc2)CC1 (centres undefined)	0	3	-1	-8	12	-11
CCN(CC)S(=O)(=O)c1cccc(-c2nnc(SCC(=O)c3cc(C)n(C4CC4)c3C)o2)c1	0	0	-1	10	-2	42*
CCOC(=O)c1ccc(NC(=O)c2nc(S(=O)(=O)Cc3ccccc3)ncc2Cl)cc1	0	2	20*	-9	-3	-13
Cc1cc(C)c(SSc2nnnn2-c2ccccc2)c(C)c1	0	-2	-3	5	·	1
Cc1ccccc1-c1noc(-c2cccs2)n1	0	-3	3	-6	-3	88*
CCOc1ccc(CN2CCCC(CNC(=O)c3ccc(F)cc3)C2)cc1CO (centres undefined)	0	1	-1	-7	15	8
CCc1c(C)nc2cc(-c3ccccc3)[nH]n2c1=O	-1	-9	0	3	-2	36*
O=[N+]([O-])c1ccc(Nc2ccccc2)c2nonc12	0	-35	1	-28	17	35*
CC(C)(C)C(=O)Nc1nnc(Cc2ccccc2)s1	-2	4	-3	-4	4	13
CC/C(O)=C1\C(=O)CCCC1=NCCc1nc2ccccc2[nH]1	1	1	1	4	-11	-5
O=c1ccc2cc(S(=O)(=O)N3CCN(c4cc(Cl)ccc4Cl)CC3)ccc2o1	0	-5	3	7	-21	13
